Compound activity: PubChem, several laboratories
Rows were chosen to be rich in hits. Some 3.9% of all compounds tested hit in one or more screens of this group.
697 NFkB inh: lowers PMA/ionomycin-induced NF-kB signal in 697 B cells | 697 B-cell NF-kB luciferase reporter, 16 h | inhibition, % at 4 µM | hit rate 0.33% among 330,000 | AID 435022; in the data active means inhibition above about 35%
Jurkat NFkB inh: lowers PMA/ionomycin-induced NF-kB signal in Jurkat cells | hit rate 0.53% among 330,000 | PMA/ionomycin-induced NF-kB luciferase reporter, luminescence | inhibition, % at 4 µM; in the data active means inhibition above about 50%
CHOP UPR activ: apoptotic UPR (CHOP) activation; hit rate 0.34% among 330,000; activation, % at 10 µM; CHO-CHOP luciferase reporter, luminescence; percent of tunicamycin response over DMSO baseline;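 active means at 10 µM dose, activation of 40% or more, normalized to positive control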;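 further: 100% = tunicamycin at 10 µg/mL and 0% = DMSO alone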
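Test system: CHO CHOP reporter cells. Input: 500 CHO-CHOP cells per well. Medium: F12 with 10% FBS. Technique: luciferase luminescence. Measure: percent activation relative to tunicamycin control. Dosing: 10 µM compound, 0.5% DMSO. Timing: 16-18 h cell attachment, then 6 h compound exposure, 37 °C.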
Gli-Sufu antag: antagonists of Gli-Sufu signaling. Sufu-KO-LIGHT fibroblasts, Gli luciferase reporter luminescence. inhibition, % at 5 µM. hit rate 0.74% among 340,000;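 active means inhibition above about 55%, limit read from the data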;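 further: 0% = DMSO-treated cells and 100% = wells with medium but no cells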
CHOP inh: blocks CHOP induction under ER stress | hit rate 3.8% among 220,000 | inhibition, % at 10 µM | AID 2732 | CHO-K1 CHOP-promoter luciferase, tunicamycin-induced, 15-18 h;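 active means compounds that reduced the stress-induced luciferase reporter signal by more than about 70% of percent inhibition, limit read from the data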;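 further: 0% = tunicamycin plus vehicle and 100% = wells without tunicamycin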
UPR XBP1 act: activators of adaptive arm of unfolded protein response (XBP1); activation, % at 20 µM; CHO-XBP1 luciferase reporter, IRE1-XBP1 UPR activation, luminescence; percent of tunicamycin response, DMSO as zero; hit rate 0.33% among 330,000;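 active means versus positive control, 20 µM dose yields 30% or more activation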;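 further: 100% = tunicamycin at 10 µg/mL and 0% = DMSO only wells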
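Assay system: IRE1-XBP1 luciferase reporter CHO line. Input: 1000 cells/well. Buffer or medium: F12 with 10% serum. Doses: 20 µM, 1% DMSO. Times: overnight seeding at 37 °C, 6 h compound treatment at 37 °C. Technique: Steady-Glo luciferase glow luminescence, 10 min after reagent addition.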
Numbers without * were called inactive; . = no result given.

SMILES	697 NFkB inh	Jurkat NFkB inh	CHOP UPR activ	Gli-Sufu antag	CHOP inh	UPR XBP1 act
CCCCOc1ccc(/C=C/C(=O)Nc2ccc(C(N)=O)cc2)cc1	-17.5	-7.1	-0.3	-2.8	-6.7	-3.5
CCc1ccc2c(c1)C(c1ccc([N+](=O)[O-])cc1)=NNC(c1ccc(F)cc1)=N2	-33.3	-8.6	5.2	-14.3	85.8*	4.3
Cc1cccc2sc(NC(=O)C3CCN(S(=O)(=O)c4cc([N+](=O)[O-])ccc4Cl)CC3)nc12	-5.7	23.0	9.1	29.2	70.5*	0.1
CCOc1ncccc1C(=O)OCC(=O)NCc1ccc(C(=O)OC)cc1	-16.3	19.5	1.3	-9.1	.	1.2
O=C(Nc1cccc(Cl)c1N1CCCC1)c1ccc([N+](=O)[O-])o1	-9.8	-10.3	-1.9	-7.3	26.7	2.8
CC(NCc1cccnc1)c1ccccc1 (configuration not stated)	9.0	-14.6	-1.8	23.9	.	-3.0
Cc1cccc(N2CC(C(=O)NC3CCCCCC3)CC2=O)c1C (configuration not stated)	11.1	-8.5	1.2	12.9	.	-1.8
CCCc1ccc(C(=O)Cn2nc(C(=O)O)c3ccccc3c2=O)cc1	-27.3	-2.4	1.0	-13.7	86.4*	-1.8
Nc1nc(Nc2cccc(F)c2)nc(NCc2ccco2)c1[N+](=O)[O-]	-55.0	-26.8	0.8	-9.7	84.1*	9.8
Cc1ccc(C)c(NC(=O)CN(C)C(=O)CSCc2c(C)noc2C)c1	-9.8	5.2	-0.4	-3.6	.	-1.0
COc1ccccc1N1CCN(S(=O)(=O)CCNC(=O)c2ccccc2Br)CC1	-15.5	9.9	-1.2	2.6	.	-8.5
Cc1nc(NC(=O)CC(C)C)sc1-c1csc(Nc2ccc(Cl)cc2)n1	22.8	13.2	-1.1	-5.5	70.9*	-2.2
CC1CCCC(C)N1S(=O)(=O)c1ccc(Cl)cc1 (configuration not stated)	5.3	7.6	-0.6	9.5	.	-3.8
CCN(CC)S(=O)(=O)c1ccc(C(C)NC(=O)C2CCCN2C(=O)c2cccs2)cc1 (configuration not stated)	1.2	4.9	0.6	-0.3	.	-1.5
CCSc1nnc(NC(=O)NC(CC)(C(F)(F)F)C(F)(F)F)s1	-23.4	9.1	-3.9	25.6	90.2*	4.6
CC(C)COc1ccc(CSCCNC(=S)Nc2ccccc2)cc1	20.7	19.0	0.5	8.3	83.4*	-1.0
Cc1cccc2c1NC(=O)C21OCC(CO)([N+](=O)[O-])CO1 (configuration not stated)	-6.0	3.2	-0.1	-0.3	.	-0.1
COc1ccc(OCc2cc(C(=O)NCC3CCCCO3)no2)c(Cl)c1 (configuration not stated)	-69.1	-46.5	11.2	-1.6	.	1.3
CC(Oc1cccc(Br)c1)C(=O)NNC(=O)CCS(=O)(=O)c1ccccc1 (configuration not stated)	1.6	-14.5	0.8	1.9	.	-2.6
Cc1cc(NC(=O)CCN2C(=O)/C(=C/c3ccccc3F)SC2=S)no1	19.4	3.5	0.6	.	18.6	0.5
CCOc1ccc(NC(=O)CCCOc2cc(=O)n(C)c3ccccc23)cc1	32.3	-3.2	2.3	6.9	74.2*	1.0
Cc1cc(C(=O)NC2CCCc3c2cnn3-c2ccc(C)c(C)c2)no1 (configuration not stated)	-45.1	18.5	1.8	16.9	.	-6.8
CCCCNC(=S)N(C)/N=C/c1c(C)[nH]c2ccccc12	-21.8	-5.8	2.8	31.3	72.4*	-0.6
CN(C)CCCn1c(=S)[nH]c2ccccc2c1=O	6.9	16.0	-0.4	4.2	-1.2	-3.6
CN1Cc2sc(NC(=S)NC(=O)c3ccccc3)c(C#N)c2CC1(C)C	-21.0	38.7	-6.3	60.1*	65.7	-8.7
SMILES	697 NFkB inh	Jurkat NFkB inh	CHOP UPR activ	Gli-Sufu antag	CHOP inh	UPR XBP1 act
CCc1cc2c3c(c(=O)oc2cc1O)CCCC3	16.4	-11.5	-0.6	-1.3	89.9*	0.8
COc1ccc(C)cc1NC(=O)c1cc2ccccc2o1	-29.9	-22.9	0.9	-16.2	71.2*	4.0
c1ccc(OCc2noc(CN3CC[C@@H]4CCCC[C@H]4C3)n2)cc1	-4.7	-10.3	-0.2	-0.5	75.4*	0.8
CCOc1cccc(-c2nnc3sc(COc4ccc(C)cc4)nn23)c1	4.3	12.8	-0.4	-5.4	70.3*	-2.7
Cc1csc(NC(=O)C(CC(C)C)NS(=O)(=O)c2ccc3c(c2)oc(=O)n3C)n1 (configuration not stated)	16.1	5.2	2.3	-4.2	97.4*	1.0
C=CCN(CC=C)CCOc1cccc(Oc2ccccc2)c1	-9.3	11.2	1.6	7.5	87.0*	2.8
CN(Cc1ccc(-n2cccn2)cc1)C(=O)c1cnn2c1NC(c1ccco1)CC2C(F)(F)F (configuration not stated)	.	.	.	-1.6	76.4*	.
Cc1cccc(N2CCc3c2nc2ccc(Br)cc2c3N)c1	-2.3	-14.2	1.1	-1.9	28.8	1.5
Cc1cccc(OCC(=O)Nc2ccc3c4c(cccc24)CC3)c1C	-16.8	-17.6	3.1	4.2	-31.1	3.3
CCCn1c(SCC#N)nc2c(c1=O)C1(CCCC1)Cc1ccccc1-2	15.1	-0.3	-0.2	0.2	40.3	-2.2
CN1C(=O)/C(=C/c2ccccc2Cl)Sc2ccc(C(=O)NCc3cccnc3)cc21	-12.0	-9.2	0.9	8.1	81.5*	-1.1
Cc1nn(S(=O)(=O)c2ccc(Cl)cc2)c(C)c1Sc1ccc([N+](=O)[O-])cc1	.	.	.	14.0	85.2*	.
Cn1c(-c2ccccc2)cc(=O)c2ccccc21	-0.1	-0.4	0.7	-6.5	7.5	0.6
CCOC(=O)C1CCCN(C(=O)Cn2sc3nc(C)cc(C)c3c2=O)C1 (configuration not stated)	16.6	19.4	16.8	-4.8	109.3*	-3.2
CCN(CC(=O)NCc1ccc(Cl)cc1)C(=O)Cc1ccc(OC)cc1	1.8	23.0	-0.2	-23.7	.	-4.3
Cc1cccc(NC(=O)NNC(=O)c2cc(-c3ccccc3Cl)nc3ccccc23)c1	16.4	-10.9	-0.7	4.5	0.1	-4.5
Clc1ccc(-n2ncc3c(N4CCCCCC4)ncnc32)cc1	-141.1	16.0	-10.2	.	83.9*	-9.1
O=C(c1cc(-c2ccccc2Cl)on1)N1CCCC1	-143.1	-116.7	-1.8	-88.7	.	-8.2
Cc1cccc(N2CCN(C(=O)C3CCN(S(=O)(=O)c4cccc5nsnc45)CC3)CC2C)c1 (configuration not stated)	-11.7	-9.0	6.3	3.1	83.4*	0.6
CN(C)CCOC(=O)C12CC3(C)CC(C)(CC(C)(C3)C1)C2	-13.8	-20.5	0.1	.	94.0*	-2.4
N#C/C(=C\c1ccc(Cl)cc1)c1nc(-c2ccco2)cs1	-27.9	-32.1	2.6	-36.9	-14.2	0.2
